IMP-1 inh – IMP-1 metallo-beta-lactamase inhibitors, primary screen, biochemical, epi-absorbance readout, Pseudomonas aeruginosa enzyme | metallo-beta-lactamase IMP-1 (Pseudomonas aeruginosa) | inhibition, % at 5.6 µM | purified IMP-1, nitrocefin hydrolysis, epi-absorbance fluorescence | AID 1556, 2009 | 290,000 compounds, 0.45% hits;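 active means inhibition above the mean plus 3 SD of all compounds in the same screening run, cut at about 4.5% in these data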;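 further: 0% = IMP-1 with DMSO and 100% = DMSO wells lacking enzyme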
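Material – recombinant IMP-1 enzyme, purified · Amount – IMP-1 0.2 nM before substrate addition · Medium – HEPES buffer pH 7.1 with ZnSO4 and Brij 35 · Timing – 25 °C, 15 min preincubation, 25 min reaction · Measured by – plate fluorescence quenching by hydrolysis product, ex 480/em 530 nm · Read-out – percent enzyme inhibition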
NALP1 yeast inh – NALP1 inflammasome inhibitors in reconstituted yeast, colorimetric, S. cerevisiae, triplicate retest; S. cerevisiae NALP1/ASC/caspase-1 growth, X-gal OD620, 72 h; AID 2071, 2009; 280,000 compounds, 0.61% hits; inhibition, % at 10 µM; in the data active means inhibition mostly above about 24%, no sharp cut-off; inactive means mostly below about 32%
PolyA inhibitor – polyadenylation inhibitors in yeast reporter cells, primary screen, luminescence, S. cerevisiae | S. cerevisiae SKY197-pL101 polyadenylation reporter, beta-gal luminescence; efflux-impaired pdr1/pdr3 knockout yeast; score 100 = 6 SD above DMSO | activity score, % at 12 µM | 300,000 compounds, 0.02% hits | AID 1875, 2009;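 active means lowest replicate activity score at least 50, where 100 means six control SD above control mean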;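 further: yeast exposed to compound for 9 h at 30 °C; higher score means more reporter readthrough which indicates perturbed polyadenylation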
VIM-2 inh – VIM-2 metallo-beta-lactamase inhibitors, primary screen, biochemical, epi-absorbance readout, Pseudomonas aeruginosa enzyme | purified VIM-2, nitrocefin hydrolysis, epi-absorbance fluorescence | inhibition, % at 5.6 µM | 290,000 compounds, 0.89% hits;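 active means inhibition above the mean of all tested compounds plus 3 SD, cutoff set per screening run, cut at about 7.5% in these data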;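 further: red hydrolysis product quenches plate fluorescence so inhibitors raise well fluorescence; 0% = enzyme with DMSO and 100% = DMSO without enzyme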
SUMO Mot1 rescue – yeast Mot1-301 growth rescue at high temperature, primary screen, SUMOylation pathway inhibitor project, S. cerevisiae, ATP luminescence, 38.5C; S. cerevisiae Mot1-301 growth rescue; percent above DMSO median, 100 means doubled; 320,000 compounds, 1% hits; growth rescue, % at 18.8 µM; AID 2716, 2010;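 active means every valid replicate shows activation above 250% relative to neutral control wells; inactive means the rest, any valid replicate at or below 250%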;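 further: OY570 slx delta 5 strain wells were the positive control but not used for scaling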
NALP3 yeast inh – NALP3 inflammasome inhibitors in reconstituted yeast, primary screen, luminescence, uHTS; Yeast reconstituted NLRP3/ASC/caspase-1, beta-gal luminescence, 24 h; inhibition, % at 10 µM; 330,000 compounds, 0.39% hits; AID 2825, 2010;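 active means inhibition of 50% or more; inactive means inhibition below 50%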;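 further: plate controls were induced DMSO wells for no effect and uninduced yeast grown without galactose for full effect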
An asterisk follows results filed as active; . = not tested or not shown; + = active, no number. Rows were chosen to be rich in hits. Some 2.9% of all compounds tested hit in one or more screens of this group.

SMILES	IMP-1 inh	NALP1 yeast inh	PolyA inhibitor	VIM-2 inh	SUMO Mot1 rescue	NALP3 yeast inh
CC(C)N(Cc1nccn1C)C(=O)c1cc(COc2ccc(-n3cncn3)cc2)on1	-9	4	9	-1	290	8
CC(=O)Oc1ccc(C(=O)Nc2ccc(C3(C#N)CCCC3)cc2)cc1	12*	10	0	0	-17	6
O=C(O)C(CCCCN1C(=O)c2ccccc2C1=O)N1C(=O)c2ccccc2C1=O (stereo not drawn)	18*	-1	14	5	142	0
Cc1ccccc1OC(C)C(=O)N1CCN(c2ccccn2)CC1 (stereo not drawn)	-4	32*	-15	-2	-24	6
COc1ccc(CCC(=O)NCC2CCCCC2)cc1OC	-3	11	6	0	20	22
CN(/N=C/c1cc(Br)cc(Br)c1O)c1ccccc1	8.3*	15	10	1	6	20
NS(=O)(=O)c1ccc(NC(=O)c2ccc(F)cc2F)c(NC(=O)c2ccc(F)cc2F)c1	-4	7	4	-3	-10	21
Brc1cccc(CNc2nc3ccccc3n2CCN2CCOCC2)c1	0	21	24	0	8	18
COc1cc2c(cc1OC)CN(C(=O)C1CCC(=O)N(CCCN3CCOCC3)C1)CC2 (stereo not drawn)	-3	16	-7	-1	240	-2
COc1ccc(S(=O)(=O)NCC2CCCN(Cc3cccnc3)C2)cc1 (stereo not drawn)	-3	32*	-3	-2	44	19
Cc1ccc(/C=N/NC(=O)COc2ccc(Cl)c(C)c2)o1	0	13	7	-3	8	17
CC(NC(=O)c1cccc(S(=O)(=O)N2CCc3ccccc32)c1)c1ccco1 (stereo not drawn)	.	.	.	.	-2	2
C=C1c2cccc(O)c2C(O)=C2C(=O)[C@]3(O)C(O)=C(C(N)=O)C(=O)[C@@H](N(C)C)[C@@H]3[C@@H](O)[C@H]12	3	3	-18	8.6*	-25	8
CCN1CCN(CC(=O)Nc2ccccc2)C(=O)C1=O	4.6*	-14	-7	5	184	13
Cc1nc(-c2ccccc2)nc(Cl)c1Cl	-2	33*	-5	1	-9	-16
CCOC(=O)c1ccc(NC(=S)Nc2ccc(Br)cc2N)cc1	.	.	-2	.	-2	26
Cc1cc2[nH]c(=O)c(=O)[nH]c2cc1S(=O)(=O)N1CCN(c2ccccc2F)CC1	3	-2	12	-4	1	16
Clc1ccsc1-c1ccc2ccccc2n1	-3	44*	-28	-5	27	11
Cc1ccc(NC(=O)CSCC(=O)NNC(=O)c2nn(C)c(=O)c3ccccc23)cc1	.	.	.	.	5	7
COc1ccc(C(=O)Nc2ccc(S(=O)(=O)N(C)c3ccccc3)cc2)cc1	.	.	-6	.	35	15
Cc1cc(C)n(-c2ccc(C(=O)OCC(=O)c3ccc(Br)s3)cc2)n1	9.1*	-2	-2	4	22	11
O=C(NC1CCCCC1)C(c1ccccc1F)N(Cc1ccco1)C(=O)c1ccccn1 (stereo not drawn)	-3	1	6	1	310*	14
O=C1c2cccc3c(N4CCCCC4)ccc(c23)C(=O)N1c1ccc(Cl)cn1	1	.	.	2	.	.
CCn1c(=O)c(C(=O)Nc2ccsc2C(=O)OC)c(O)c2ccccc21	-3	9	19	-3	783*	10
O=C(COC(=O)/C=C/c1ccc(S(=O)(=O)N2CCOCC2)cc1)NCc1ccc(F)cc1	-2	23	-11	-1	307*	0
SMILES	IMP-1 inh	NALP1 yeast inh	PolyA inhibitor	VIM-2 inh	SUMO Mot1 rescue	NALP3 yeast inh
O=C(c1ccc([N+](=O)[O-])cc1)N1CCN(c2ncccn2)CC1	.	.	1	.	-6	15
COc1ccccc1OCCCCN1CCCCC1	-3	-12	-1	-1	-6	18
COc1ccc(Cl)cc1S(=O)(=O)N1CCC(C(=O)N2CCOCC2)CC1	0	0	2	0	135	11
Cc1csc(NC(=O)CSc2[nH]c(=O)ncc2C)n1	.	.	-4	.	-9	-3
O=C(CSc1ncnc2c1cnn2-c1ccccc1)NC1CCCC1	.	.	-13	.	26	25
CC(CCC(C)C(C)(C)C)[C@@H]1CC[C@H]2C3C[C@H](OS(O)(=S)=S)[C@H]4C[C@H](OS(O)(=S)=S)[C@@H](OS(O)(=S)=S)C[C@]4(C)[C@H]3CC[C@]12C (stereo partly drawn) (tested in a mixture with another compound)	.	.	.	.	+	17
Cc1cc(C)c2cc(C(=O)Nc3ccc(C)c(F)c3)[nH]c2c1	-1	13	-2	-1	340*	.
CCc1ccc(N=CC2=C(O)CC(c3ccco3)CC2=O)cc1 (stereo not drawn)	-4	38*	-3	-1	-17	16
COc1ccccc1N1CCN(C(=O)CSc2nc(N)cc(=O)[nH]2)CC1	0	41*	22	0	38	19
Nc1ccccc1SCc1csc(-c2ccc(Cl)cc2)n1	-3	40*	-6	-3	22	36
O=C(Nc1cc([N+](=O)[O-])ccc1O)c1cccc(C(=O)Nc2cc([N+](=O)[O-])ccc2O)c1	26*	10	4	-1	-19	.
CCCCc1n[nH]c(=S)n1Cc1ccccc1	-3	-6	-2	7	38	6
c1ccc2c(OCCCN3CCCCCC3)cccc2c1	0	12	-7	-1	223	17
COc1cccc(C2c3c(C)nn(-c4ccc([N+](=O)[O-])cc4)c3N=C3C(=O)Nc4ccccc4N32)c1 (stereo not drawn)	-2	30*	-6	-3	-1	17
Cc1c(OC(=O)CNC(=O)OC(C)(C)C)ccc2c3c(c(=O)oc12)CCC3	-1	13	.	23*	64	-9
O=c1[nH]c2cc3c(cc2cc1C(c1nnnn1Cc1ccccc1)N1CCN2CCCC2C1)OCCO3 (stereo not drawn)	-4	29*	-8	-2	.	14
CC(C)N1C(=O)CC(Nc2cccc3cccc(N)c23)C1=O (stereo not drawn)	12*	-9	.	-2	.	.
CN(C)c1cccc(C(=O)N2CCCC(CCC(=O)N3CCN(c4ccccn4)CC3)C2)c1 (stereo not drawn)	0	1	1	-3	5	21
CCC(=O)N1N=C(c2ccc(NS(=O)(=O)c3ccccc3)cc2)CC1c1ccco1 (stereo not drawn)	.	.	.	.	-8	-1
COc1ccc2cc(C(=O)N3CCCC(Nc4ccc(F)cc4)C3)n(C)c2c1 (stereo not drawn)	-3	35*	10	-4	10	10
COc1cccc(CN(C)C(=O)CSCC(=O)Nc2cccc(C)c2)c1OC	.	.	.	.	10	8
O=C(Nc1ccc(-c2nc3ccc(NC(=O)c4cccs4)cc3[nH]2)cc1)c1cccs1	12*	38	11	-5	4	-1

Bioassay records as filed in PubChem.
